Results on one compound are retold here after ChEMBL document CHEMBL1123921, “Quinolonecarboxylic acids. 2. Synthesis and antibacterial evaluation of 7-oxo-2,3-dihydro-7H-pyrido[1,2,3-de][1,4]benzothiazine-6-carboxylic acids” (J Med Chem, 1987).

Common to all, as to type: functional
For one assay, the system named is Staphylococcus aureus. As to the kind of experiment: In vitro antibacterial activity against clinical isolates of Staphylococcus aureus 18773 (gram-positive) by agar dilution assay. Summed up: (§1)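 Agar dilution on Isosensitest agar; compound incorporated by twofold serial dilution. Overnight broth cultures delivered by multipoint inoculator at 10⁵ CFU per point. Plates read after 18 h at 37 °C. MIC taken as the lowest concentration giving complete growth inhibition.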

Another assay deals with Morganella morganii. As to the kind of experiment: In vitro antibacterial activity against clinical isolates of Proteus morganii 27 (gram negative) by agar dilution assay. Summed up: as §1
The subject of another assay is Pseudomonas aeruginosa. As to the kind of experiment: In vitro antibacterial activity against clinical isolates of Pseudomonas aeruginosa 2437 (gram negative) by agar dilution assay. In a few lines:
as §1

The subject of another assay is Klebsiella pneumoniae. As to the kind of experiment: In vitro antibacterial activity against clinical isolates of Klebsiella pneumoniae-4 (gram negative) by agar dilution assay. In a few lines:
as §1

The subject of another assay is Enterobacter cloacae. As to the kind of experiment: In vitro antibacterial activity against clinical isolates of Enterobacter cloacae 041 (gram negative) by agar dilution assay. In a few lines: as §1
Another assay relates to Escherichia coli. As to the kind of experiment: In vitro antibacterial activity against clinical isolates of Escherichia coli 15 (gram negative) by agar dilution assay. Summed up: as §1

Molecules are shown by their SMILES. In brackets after ≈: the same amount, converted by molar mass.

As to `CCn1cc(C(=O)O)c(=O)c2cnc(N3CCNCC3)nc21` [PIPEMIDIC ACID], the MIC in the assay on Staphylococcus aureus was 3.12 µg/mL (≈ 10.3 µM); against Morganella morganii, 3.12 µg/mL (≈ 10.3 µM); in the assay with Pseudomonas aeruginosa it was more than 25 µg/mL; in the assay on Klebsiella pneumoniae, 0.78 µg/mL (≈ 2.57 µM); in the assay with Enterobacter cloacae, 0.78 µg/mL (≈ 2.57 µM); against Escherichia coli, 0.39 µg/mL (≈ 1.29 µM).
